Measured values from ChEMBL document CHEMBL3739352, “Anticonvulsant activity, crystal structures, and preliminary safety evaluation of N-trans-cinnamoyl derivatives of selected (un)modified aminoalkanols” (Eur J Med Chem, 2016).
Calls of active or inactive are those of the source. The calls are words filed in the database; no cut-off is given here.

Assays:
[1] = tested on: Salmonella typhimurium; test: Mutagenicity in Salmonella typhimurium TA98 assessed as number of revertants at 10 ug/plate by Ames test (reference value: 23 +/- 3); type: toxicity, organism-based; conditions: salmonella enterica subsp. enterica serovar typhimurium
[2] = tested on: Mus musculus; test: Anticonvulsant activity in albino Carworth Farms No.1 mouse assessed as protection against subcutaneous dosed pentetrazol-induced seizures at 30 mg/kg, ip after 4 hrs; type: functional, organism-based
Outline: (§1)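 Mouse i.p. screen in Carworth Farms No.1 albino mice at 30, 100 or 300 mg/kg in 0.5% methylcellulose. Testing was at 0.5 and 4 h after injection, by maximal electroshock or by subcutaneous pentetrazol challenge. Scoring was number protected / number used.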

[3] = tested on: Mus musculus; test: Neurotoxicity in albino Carworth Farms No.1 mouse at 300 mg/kg, ip after 0.5 hrs by rotarod test; type: toxicity, organism-based; conditions: in vivo
Outline: (§2)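 Mice (albino Carworth Farms No.1) were dosed i.p. at 30, 100 or 300 mg/kg in 0.5% methylcellulose. They were tested 0.5 and 4 h later on a 1-inch knurled rod rotating at 6 rpm. Neurotoxicity was scored if a mouse could not stay on the rod for at least 1 min in each of three trials. Results are given as animals toxic/animals tested, with deaths noted.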

[4] = tested on: Mus musculus; test: Anticonvulsant activity in albino Carworth Farms No.1 mouse assessed as protection against maximal electroshock-induced seizures at 300 mg/kg, ip after 0.5 hrs; type: functional, organism-based; outline: as §1
[5] = tested on: Mus musculus; test: Anticonvulsant activity in albino Carworth Farms No.1 mouse assessed as protection against maximal electroshock-induced seizures at 30 mg/kg, ip after 4 hrs; type: functional, organism-based; outline: as §1
[6] = tested on: Mus musculus; test: Anticonvulsant activity in albino Carworth Farms No.1 mouse assessed as protection against maximal electroshock-induced seizures at 300 mg/kg, ip after 4 hrs; type: functional, organism-based; outline: as §1
[7] = tested on: Mus musculus; test: Neurotoxicity in albino Carworth Farms No.1 mouse at 30 mg/kg, ip after 4 hrs by rotarod test; type: toxicity, organism-based; conditions: in vivo; outline: as §2
[8] = tested on: Rattus norvegicus; test: Neurotoxicity in Sprague-Dawley rat at 30 mg/kg, po after 4 hrs; type: toxicity, organism-based; conditions: in vivo
Outline: (§3)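 Sprague-Dawley rats were given 30 mg/kg orally in 0.5% methylcellulose. Neurotoxicity was checked at 0.25, 0.5, 1.0, 2.0 and 4 h after dosing. Results are given as number of rats showing neurotoxicity/number tested.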

[9] = tested on: Mus musculus; test: Neurotoxicity in albino Carworth Farms No.1 mouse at 30 mg/kg, ip after 0.5 hrs by rotarod test; type: toxicity, organism-based; conditions: in vivo; outline: as §2
[10] = tested on: Rattus norvegicus; test: Anticonvulsant activity in Sprague-Dawley rat assessed as protection against maximal electroshock-induced seizures at 30 mg/kg, po after 1 hr; type: functional, organism-based
Outline: (§4)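 Sprague-Dawley rats were given 30 mg/kg p.o. in 0.5% methylcellulose. Maximal electroshock was applied at 0.25, 0.5, 1.0, 2.0 and 4 h after dosing. Results are reported as number of rats protected / number tested.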

[11] = tested on: Rattus norvegicus; test: Anticonvulsant activity in Sprague-Dawley rat assessed as protection against maximal electroshock-induced seizures at 30 mg/kg, po after 0.5 hrs; type: functional, organism-based; outline: as §4
[12] = tested on: Mus musculus; test: Anticonvulsant activity in albino Carworth Farms No.1 mouse assessed as protection against subcutaneous dosed pentetrazol-induced seizures at 300 mg/kg, ip after 0.5 hrs; type: functional, organism-based; outline: as §1
[13] = tested on: Mus musculus; test: Anticonvulsant activity in albino Carworth Farms No.1 mouse assessed as protection against subcutaneous dosed pentetrazol-induced seizures at 100 mg/kg, ip after 0.5 hrs; type: functional, organism-based; outline: as §1
[14] = Lipophilicity of the compound at 1 mg/ml by RT-TLC analysis relative to 0% methanol; type: physicochemical; conditions: methanol/water
Outline: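 Reversed-phase TLC used methanol–water mobile phases of 95–65% methanol. Compounds were applied from 1 mg/mL methanol solutions after 1 h chamber saturation, with UV detection. RM = log(1/Rf − 1) was calculated at each methanol level and extrapolated linearly (RM = RM0 + bC) to 0% methanol to give RM0.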

[15] = tested on: Rattus norvegicus; test: Neurotoxicity in Sprague-Dawley rat at 30 mg/kg, po after 2 hrs; type: toxicity, organism-based; conditions: in vivo; outline: as §3
[16] = tested on: Mus musculus; test: Anticonvulsant activity in albino Carworth Farms No.1 mouse assessed as protection against subcutaneous dosed pentetrazol-induced seizures at 100 mg/kg, ip after 4 hrs; type: functional, organism-based; outline: as §1
[17] = tested on: Mus musculus; test: Anticonvulsant activity in albino Carworth Farms No.1 mouse assessed as protection against maximal electroshock-induced seizures at 30 mg/kg, ip after 0.5 hrs; type: functional, organism-based; outline: as §1
[18] = Lipophilicity of the compound using 90% methanol in water at 1 mg/ml by RT-TLC analysis; type: physicochemical; conditions: buffer
Outline: (§5)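 Reversed-phase TLC with a methanol–water mobile phase at the stated methanol content (v/v). Compounds were spotted from 1 mg/mL methanol solutions after 1 h chamber saturation and located under UV light. Rf was measured and RM = log(1/Rf − 1) calculated.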

[19] = tested on: Rattus norvegicus; test: Neurotoxicity in Sprague-Dawley rat at 30 mg/kg, po after 0.25 hrs; type: toxicity, organism-based; conditions: in vivo; outline: as §3
[20] = tested on: Mus musculus; test: Anticonvulsant activity in albino Carworth Farms No.1 mouse assessed as protection against maximal electroshock-induced seizures at 100 mg/kg, ip after 4 hrs; type: functional, organism-based; outline: as §1
[21] = tested on: Rattus norvegicus; test: Anticonvulsant activity in Sprague-Dawley rat assessed as protection against maximal electroshock-induced seizures at 30 mg/kg, po after 0.25 hrs; type: functional, organism-based; outline: as §4
[22] = Lipophilicity of the compound using 85% methanol in water at 1 mg/ml by RT-TLC analysis; type: physicochemical; conditions: buffer; outline: as §5
[23] = Lipophilicity of the compound using 75% methanol in water at 1 mg/ml by RT-TLC analysis; type: physicochemical; conditions: buffer; outline: as §5
[24] = Lipophilicity of the compound using 95% methanol in water at 1 mg/ml by RT-TLC analysis; type: physicochemical; conditions: buffer; outline: as §5
[25] = tested on: Mus musculus; test: Neurotoxicity in albino Carworth Farms No.1 mouse at 100 mg/kg, ip after 4 hrs by rotarod test; type: toxicity, organism-based; conditions: in vivo; outline: as §2
[26] = tested on: Mus musculus; test: Anticonvulsant activity in albino Carworth Farms No.1 mouse assessed as protection against maximal electroshock-induced seizures at 100 mg/kg, ip after 0.5 hrs; type: functional, organism-based; outline: as §1
[27] = Lipophilicity of the compound using 65% methanol in water at 1 mg/ml by RT-TLC analysis; type: physicochemical; conditions: buffer; outline: as §5
[28] = tested on: Rattus norvegicus; test: Neurotoxicity in Sprague-Dawley rat at 30 mg/kg, po after 0.5 hrs; type: toxicity, organism-based; conditions: in vivo; outline: as §3
[29] = tested on: Rattus norvegicus; test: Neurotoxicity in Sprague-Dawley rat at 30 mg/kg, po after 1 hr; type: toxicity, organism-based; conditions: in vivo; outline: as §3
[30] = tested on: Mus musculus; test: Neurotoxicity in albino Carworth Farms No.1 mouse at 100 mg/kg, ip after 0.5 hrs by rotarod test; type: toxicity, organism-based; conditions: in vivo; outline: as §2
[31] = tested on: Mus musculus; test: Neurotoxicity in albino Carworth Farms No.1 mouse at 300 mg/kg, ip after 4 hrs by rotarod test; type: toxicity, organism-based; conditions: in vivo; outline: as §2
[32] = tested on: Rattus norvegicus; test: Anticonvulsant activity in Sprague-Dawley rat assessed as protection against maximal electroshock-induced seizures at 30 mg/kg, po after 2 hrs; type: functional, organism-based; outline: as §4
[33] = tested on: Mus musculus; test: Anticonvulsant activity in albino Carworth Farms No.1 mouse assessed as protection against subcutaneous dosed pentetrazol-induced seizures at 300 mg/kg, ip after 4 hrs; type: functional, organism-based; outline: as §1
[34] = tested on: Mus musculus; test: Anticonvulsant activity in albino Carworth Farms No.1 mouse assessed as protection against subcutaneous dosed pentetrazol-induced seizures at 30 mg/kg, ip after 0.5 hrs; type: functional, organism-based; outline: as §1
[35] = tested on: Rattus norvegicus; test: Anticonvulsant activity in Sprague-Dawley rat assessed as protection against maximal electroshock-induced seizures at 30 mg/kg, po after 4 hrs; type: functional, organism-based; outline: as §4

| Compound | Activity [2] | Activity [3] | Activity [4] | Activity [5] | Activity [6] | Activity [7] | Activity [8] | Activity [9] | Activity [10] | Activity [11] | Activity [12] | Activity [13] | Rm [14] | Activity [15] | Activity [16] | Activity [17] | Rm [18] | Activity [19] | Activity [20] | Activity [21] | further results |
| --- | --- | --- | --- | --- | --- | --- | --- | --- | --- | --- | --- | --- | --- | --- | --- | --- | --- | --- | --- | --- | --- |
| Nc1ccc([N+](=O)[O-])cc1N |  |  |  |  |  |  |  |  |  |  |  |  |  |  |  |  |  |  |  |  | Activity [1]: 647 |
| CC(=O)OCC(C)NC(=O)/C=C/c1ccccc1 (racemic) | inactive | Non-toxic | Active | inactive | inactive | Non-toxic | Non-toxic | Non-toxic | inactive | inactive | inactive | inactive | 1.88 | Non-toxic | inactive | inactive | -0.48 | Non-toxic | inactive | inactive | Rm [22]: -0.21; Rm [23]: -0.07; Rm [24]: -0.58; Activity [25]: Non-toxic; Activity [26]: Active; Rm [27]: 0.19; Activity [28]: Non-toxic; Activity [29]: Non-toxic; Activity [30]: Non-toxic; Activity [31]: Non-toxic; Activity [32]: inactive; Activity [33]: inactive; Activity [34]: inactive; Activity [35]: inactive |
| CC(=O)OC(C)CNC(=O)/C=C/c1ccccc1 (racemic) | inactive | Non-toxic | Active | inactive | Active | Non-toxic | Non-toxic | Non-toxic | inactive | inactive | Active | inactive | 2.003 | Non-toxic | inactive | inactive | -0.48 | Non-toxic | inactive | inactive | Rm [22]: -0.19; Rm [23]: -0.1; Rm [24]: -0.58; Activity [25]: Non-toxic; Activity [26]: inactive; Rm [27]: 0.25; Activity [28]: Non-toxic; Activity [29]: Non-toxic; Activity [30]: Non-toxic; Activity [31]: Non-toxic; Activity [32]: inactive; Activity [33]: inactive; Activity [34]: inactive; Activity [35]: inactive |
